# Tests used:
# [1] = test system: Chinese hamster ovary (CHO) cell line AS52, clone 11-4-8; assay: CHO cell chronic cytotoxicity assay; format: cell-based; conditions: mean bootstrap value, calculated as (LC50)^−1(10^3); CHO cells, 72 h
# [2] = test system: genomic DNA damage in Chinese hamster ovary (CHO) cell line AS52, clone 11-4-8; assay: Single cell gel electrophoresis; format: cell-based; conditions: CHO cells, 4 h; for GTI (±SE), genotoxicity index: mean bootstrap value, calculated as (50%TDNA)^−1(10^3)
# Method in brief: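 CHO AS52 clone 11-4-8 cells (Ham's F12, 5% FBS, 37 °C, 5% CO2) exposed to test compound, then run in microplate comet assay. %Tail DNA scored only over concentrations with viability >70%. Microgel means were averaged per concentration and tested by one-way ANOVA with Holm-Sidak versus control (P ≤ 0.05). 50% Tail DNA concentration came from regression. Bootstrap replicates gave GTI values (1/M).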
# [3] = CHO cell chronic cytotoxicity assay; format: cell-based, Chinese hamster; conditions: Chinese hamster, CHO cells, line AS52, clone 11-4-8
compound,measurement,setting,value
"O=CCBr [BAL, bromoacetaldehyde]","CTI (±SE), cytotoxicity index",[1],64.6 ± 3.5 M⁻¹
same,"GTI (±SE), genotoxicity index",[2],2.68 ± 0.11 M⁻¹
"O=CC(Cl)Br (stereo not shown) [BCAL, bromochloroacetaldehyde]","CTI (±SE), cytotoxicity index",[1],207.4 ± 11.0 M⁻¹
same,"GTI (±SE), genotoxicity index",[2],1.61 ± 0.21 M⁻¹
"O=CC(Cl)(Cl)Br [BDCAL, bromodichloroacetaldehyde]","CTI (±SE), cytotoxicity index",[1],51.1 ± 4.3 M⁻¹
same,"GTI (±SE), genotoxicity index",[2],2.24 ± 0.05 M⁻¹
"O=CC(Br)Br [DBAL, dibromoacetaldehyde]","CTI (±SE), cytotoxicity index",[1],207.5 ± 2.1 M⁻¹
same,"GTI (±SE), genotoxicity index",[2],9.11 ± 0.60 M⁻¹
"O=CC(Cl)(Br)Br [DBCAL, dibromochloroacetaldehyde]","CTI (±SE), cytotoxicity index",[1],200.2 ± 1.4 M⁻¹
same,"GTI (±SE), genotoxicity index",[2],6.99 ± 0.28 M⁻¹
"O=CC(Cl)Cl [DCAL, dichloroacetaldehyde]","CTI (±SE), cytotoxicity index",[1],35.7 ± 0.8 M⁻¹
same,"GTI (±SE), genotoxicity index",[2],1.26 ± 0.03 M⁻¹
"O=CCI [IAL, iodoacetaldehyde]","CTI (±SE), cytotoxicity index",[1],170.4 ± 7.3 M⁻¹
same,"GTI (±SE), genotoxicity index",[2],0.96 ± 0.03 M⁻¹
"O=CC(Br)(Br)Br [TBAL, tribromoacetaldehyde]",CC50 at 72 h,[3],3.58 µM
same,"CTI (±SE), cytotoxicity index",[1],279.8 ± 4.8 M⁻¹
same,"GTI (±SE), genotoxicity index",[2],3.00 ± 0.03 M⁻¹
"O=CC(Cl)(Cl)Cl [TCAL, trichloroacetaldehyde]","CTI (±SE), cytotoxicity index",[1],0.94 ± 0.03 M⁻¹
same,genotoxicity (result in words),[2]; SCGE assay,not genotoxic
